These results are taken from PubChem BioAssay AID493187 (Sanford-Burnham Center for Chemical Genomics, 2011).

The campaign covered roughly 340,000 compounds. About 190 (0.056%) were called active.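 How the source made its calls: active means activation of 40% or more at 20 µM, a change of -40% or lower; inactive means the rest.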 The entries come from a sample that favours actives as a whole.

Sequence of Hexokinase HKDC1 (Homo sapiens) (Q2TB90 whole entry, looked up): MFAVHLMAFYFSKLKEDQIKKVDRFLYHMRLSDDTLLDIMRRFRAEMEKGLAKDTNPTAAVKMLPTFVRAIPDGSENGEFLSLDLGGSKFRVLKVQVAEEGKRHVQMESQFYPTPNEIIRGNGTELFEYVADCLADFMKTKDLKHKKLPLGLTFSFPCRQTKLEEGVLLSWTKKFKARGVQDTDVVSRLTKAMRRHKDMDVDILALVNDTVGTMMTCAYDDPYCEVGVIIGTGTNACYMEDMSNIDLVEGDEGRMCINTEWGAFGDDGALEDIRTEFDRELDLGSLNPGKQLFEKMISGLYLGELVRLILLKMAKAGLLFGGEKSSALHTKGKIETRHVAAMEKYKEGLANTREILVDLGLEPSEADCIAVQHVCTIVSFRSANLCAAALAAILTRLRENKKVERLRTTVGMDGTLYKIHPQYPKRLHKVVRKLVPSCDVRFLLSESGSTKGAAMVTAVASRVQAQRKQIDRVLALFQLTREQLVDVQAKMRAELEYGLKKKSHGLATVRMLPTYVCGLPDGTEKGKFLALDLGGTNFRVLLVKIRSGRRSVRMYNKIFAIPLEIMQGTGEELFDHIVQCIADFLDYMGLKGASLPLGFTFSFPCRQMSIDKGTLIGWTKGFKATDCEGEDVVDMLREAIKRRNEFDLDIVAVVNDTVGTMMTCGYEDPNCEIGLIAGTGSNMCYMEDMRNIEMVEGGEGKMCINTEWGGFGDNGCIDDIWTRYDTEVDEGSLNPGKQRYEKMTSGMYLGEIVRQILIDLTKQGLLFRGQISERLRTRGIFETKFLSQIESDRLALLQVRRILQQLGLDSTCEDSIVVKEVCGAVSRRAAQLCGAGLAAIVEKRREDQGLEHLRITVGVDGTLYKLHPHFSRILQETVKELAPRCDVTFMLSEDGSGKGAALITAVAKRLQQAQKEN

The target of the test is Hexokinase HKDC1 (Homo sapiens) (UniProt Q2TB90). Nature of the test: HKDC1 hexokinase activators, primary screen, biochemical, fluorescence, uHTS (AID 493187). Particulars: recombinant HKDC1, G6PDH/diaphorase resazurin fluorescence; at 20 µM; hits give low values. In outline:
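System: in-house human HKDC1 enzyme, G6PDH and diaphorase coupling enzymes; Quantity: 5 µg/mL HKDC1 final; Buffer or medium: Tris/MgCl2 buffer, pH 8.0; Dosing: single compound dose of 20 µM, 1% DMSO final; Times: 90 min reaction at room temperature, dark; Detection: coupled resazurin-to-resorufin fluorescence, Ex 525/Em 613 nm.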
For orientation: Resazurin is reduced to fluorescent resorufin, in cell work by metabolically active cells.
On to `CC(=O)OC1C2(CC3N4C(=O)C5(CO)SSC4(CC31O)C(=O)N5C)OC(C)C(C)(C)C2=O` (stereo unspecified), for which the activity change, negative = activation was -42.1% (active).
